STAT1 act: increases IFN-gamma driven STAT1 reporter signal | NIH 3T3 STAT1-luciferase reporter, luminescence; 100% = IFN-gamma alone, no compound | activation (% of control), % at 5.5 µM | hit rate 2.6% among 200,000;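 active = activation above the screen-wide mean activation plus 3 SD, cut at about 130% in these data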;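 also: raw ratio to IFN-gamma control signal so 100% means no change and 0% no light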
STAT3 inh-1: STAT3 signaling inhibition | U3A cells, IL-6 STAT3-luciferase reporter, luminescence; host cell line lacks STAT1 | hit rate 0.89% among 190,000 | inhibition, % at 5.5 µM;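 active = inhibition above the mean inhibition across all screened compounds plus 3 SD, cut at about 44% in these data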;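 also: 0% = DMSO only wells and 100% = 100 µM nifuroxazide control wells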
NF-kB expr up: compounds increasing NF-kB expression in human neuronal cells. AID 1239. fold change at 12.5 µM. hit rate 1.6% among 190,000. NF-kB reporter expression; stronger effect = higher value; in the data active = fold change above about 3.3
STAT1 blocker: inhibitors of IFN-gamma induced STAT1 signaling | NIH 3T3 STAT1-luciferase reporter, luminescence | inhibition, % at 5.5 µM | hit rate 0.35% among 200,000 | AID 920;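 active = inhibition above a set limit, the mean inhibition across all tested compounds plus 3 SD, cut at about 34% in these data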;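 also: 0% = IFN-gamma with DMSO and 100% = IFN-gamma with 300 µM nifuroxazide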
APP 5'UTR act: activates APP 5'UTR luciferase reporter; SH-SY5Y APP 5'UTR luciferase reporter, luminescence; zero percent = DMSO vehicle wells; activation, % at 2 µM; hit rate 1% among 190,000; AID 1276;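 active = activation above a set limit, based on mean plus 3 SD of controls, cut at about 140% in these data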
STAT3 act: increases IL-6 driven STAT3 reporter signal; U3A cells, IL-6 STAT3-luciferase reporter, luminescence; 100% = signal with IL-6 EC80 alone; activation (% of control), % at 5.6 µM; AID 871; hit rate 0.91% among 190,000;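 active = activation above the screen-wide mean of compound activation plus 3 SD, cut at about 130% in these data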;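 also: 0% = background luminescence of wells with medium and substrate only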
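Test system: human U3A cells carrying STAT3-luciferase construct; control set: IL-6-only wells as 100% reference; timing: compound pre-incubation 1 h before IL-6, then 6 h stimulation at 37 °C; also added: IL-6 stimulus at 33 ng/mL final; evaluation: % activation versus median of IL-6-stimulated wells; detection: reporter luminescence signal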
STAT3 inh-2: confirmation of STAT3 signaling inhibitors; shares compounds with STAT3 inh-1; hit rate 45% among 1,200; U3A cells, IL-6 STAT3 luciferase reporter, luminescence; cell line lacks STAT1; inhibition, % at 5.7 µM;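 active = inhibition above the hit cutoff computed for the primary STAT3 screen, cut at about 44% in these data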;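 also: 0% = IL-6 plus DMSO and 100% = IL-6 plus nifuroxazide control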
NFkB inh STAT3ct: inhibits NF-kappaB, counter-screen to STAT3 inhibitors | shares compounds with STAT3 inh-1 | HEK293T NF-kB luciferase reporter, TNF-alpha induced | inhibition, % at 5.7 µM | hit rate 36% among 1,200;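 active = inhibition above the mean of solvent-only control wells plus 3 SD, cutoff set per campaign, cut at about 13% in these data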;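 also: 0% = TNF-alpha with DMSO and 100% = TNF-alpha with MG high control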
STAT1 inh 2: STAT1 inhibition in STAT3 inhibitor counter-screen. inhibition, % at 5.7 µM. NIH 3T3 STAT1-luciferase reporter, IFN-gamma induced, luminescence. shares compounds with STAT3 inh-1. AID 1317. hit rate 27% among 1,200;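 active = inhibition above the mean plus 3 SD of solvent-only control wells, limit set per screening run, cut at about 16% in these data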;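 also: 0% = DMSO with IFN-gamma and 100% = nifuroxazide control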
* marks the source's active call; other numbers are inactive results; nt = no result given. Compounds with a hit are over-represented: about 4.9% of the library has one in this group of screens.

SMILES	STAT1 act	STAT3 inh-1	NF-kB expr up	STAT1 blocker	APP 5'UTR act	STAT3 act	STAT3 inh-2	NFkB inh STAT3ct	STAT1 inh 2
Cc1nc2ccc(-c3nc4cc(N)ccc4o3)cc2[nH]1	116	55*	1.7	-18	-22	55	15	-14	-63
CCc1cccc2c1NC(=O)C2(O)CC(=O)c1cccs1 (configuration not stated)	95	2	1	2	21	102	nt	nt	nt
Nc1n[nH]c(N)c1N=Nc1ccc(Cl)cc1	111	5	1.4	-12	30	92	nt	nt	nt
COC(=O)N(C)c1nc2ccccc2s1	112	18	1.3	-13	17	87	nt	nt	nt
CCOc1ccc2nc(NC(=O)NC3CCCCC3)sc2c1	112	7	1.3	-16	35	98	nt	nt	nt
O=C(Nc1nc(-c2ccc(Oc3ccccc3)cc2)cs1)C1=COCCO1	94	6	1	7	5	94	nt	nt	nt
COc1ccc(S(=O)(=O)N(C(C)=O)c2ccc(OC(C)=O)c3ccccc23)cc1[N+](=O)[O-]	94	-14	0.57	7	11	107	nt	nt	nt
Cc1cccc(Nc2nc(-c3c(C)nc4ccccn34)cs2)c1	89	58*	0.64	12	-3	56	62*	18*	16
N=c1c2c(n(Cc3ccc(Cl)c(Cl)c3)c3c1CCC3)CCCC2	75	61*	0.9	28	-12	53	24	9	25*
CC(C)(C)c1ccc(C(=O)N/N=C/c2ccc(OCCCF)cc2)cc1	112	3	1	-15	-1	105	nt	nt	nt
CCc1nc(C)cn1S(=O)(=O)c1cc(C)c(OC)c(C)c1C	81	54*	0.89	21	20	57	45*	10	17*
CCOC(=O)CC(=O)CSc1ncnc2c1nnn2-c1ccc(OC)cc1	104	16	0.78	-6	10	94	nt	nt	nt
COCCn1c(SCCCC(=O)c2ccc(Br)cc2)nnc1-c1ccncc1	83	53*	0.81	19	-11	55	45*	13*	16
CCOc1ccc(-n2c(-c3ccc(Br)cc3)c[n+]3c2CCCCC3)cc1	72	60*	0.84	29	-1	53	39	-3	23*
c1ccc(C2=NNC(=NC3CC3)SC2)cc1	76	74*	2.2	27	22	42	38	12	-17
Cc1c(/C=N/NC(=O)C(NC(=O)c2ccc3c(c2)OCO3)C(C)C)c2ccccc2n1C (configuration not stated)	97	8	0.74	3	9	96	nt	nt	nt
Cc1ccc(-c2ccc(CO)o2)cc1N	101	15	1.1	-2	43	89	nt	nt	nt
Cc1cc(C)n(Cc2ccc(NC(=O)c3ccc(COc4ccccc4Br)cc3)cc2)n1	89	52*	0.77	5	-12	59	52*	9	-1
CN1CCS/C1=C/C=C1\SC(=S)N(CC(=O)O)C1=O	102	10	0.86	-3	3	95	nt	nt	nt
O=C(/C=C/c1cc([N+](=O)[O-])ccc1OC(F)F)Nc1cccc(OC(F)F)c1	99	4	1	1	-3	93	nt	nt	nt
COCCNC(=O)CSc1nc2ccc(N3CCOCC3)cc2c(=O)n1Cc1ccc(OC)cc1	121	-3	1.9	-23	48	107	nt	nt	nt
C=CCOc1ccc(/C=C/C(=O)Nc2ccc(C(=O)NC)cc2)cc1	94	-4	1.7	7	6	106	nt	nt	nt
CC(/C=N/NC(=O)CSc1nc(C)cc(C)n1)=C\c1ccccc1	103	-8	0.98	-3	14	110	nt	nt	nt
O=C1/C(=C/c2c[nH]c3ccccc23)CCC/C1=C\c1c[nH]c2ccccc12	110	12	1	-11	19	90	nt	nt	nt
C=C1CC(C(=O)N/N=C/c2ccccc2)C1	108	3	1.1	-9	20	98	nt	nt	nt
COc1ccc(C(=O)NNC(=O)CN2CCC(n3nnc4cc(F)ccc43)CC2)cc1	93	13	1.2	8	-8	87	nt	nt	nt
